# Where a chain is given by its changes, count along the chain named.
# Experiments:
# [1] = molecular target: T1, Adenosine receptor A3 (Homo sapiens) (UniProt P0DMS8); assay: Displacement of [3H]PSB11 from human A3 adenosine receptor expressed in CHO cell membranes measured after 2 hrs by scintillation spectrometric method
# T1 sequence (whole entry): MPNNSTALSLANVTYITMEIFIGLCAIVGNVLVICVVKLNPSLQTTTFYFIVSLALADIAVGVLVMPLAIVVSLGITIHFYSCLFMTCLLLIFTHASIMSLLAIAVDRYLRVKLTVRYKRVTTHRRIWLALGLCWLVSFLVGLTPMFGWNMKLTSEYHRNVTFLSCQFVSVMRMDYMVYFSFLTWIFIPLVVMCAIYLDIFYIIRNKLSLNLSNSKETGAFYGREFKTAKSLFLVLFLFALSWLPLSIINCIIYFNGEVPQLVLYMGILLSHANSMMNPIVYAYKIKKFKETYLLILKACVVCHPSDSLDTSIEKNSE
# [2] = molecular target: T2, Adenosine receptor A2b (Homo sapiens) (UniProt P29275); assay: Displacement of [3H]PSB-603 from human A2B adenosine receptor expressed in CHO cell membranes at 1 uM measured after 2 hrs by scintillation spectrometric method relative to control
# T2 sequence (whole entry): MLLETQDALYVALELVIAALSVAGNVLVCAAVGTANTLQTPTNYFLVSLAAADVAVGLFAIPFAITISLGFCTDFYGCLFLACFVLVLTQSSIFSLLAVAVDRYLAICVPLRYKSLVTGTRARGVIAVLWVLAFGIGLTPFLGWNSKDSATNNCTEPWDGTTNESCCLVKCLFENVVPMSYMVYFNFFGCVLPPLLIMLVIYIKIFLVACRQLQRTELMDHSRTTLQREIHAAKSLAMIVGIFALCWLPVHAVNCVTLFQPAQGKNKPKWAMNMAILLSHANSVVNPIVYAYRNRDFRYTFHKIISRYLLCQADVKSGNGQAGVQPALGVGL
# [3] = molecular target: T1, Adenosine receptor A3 (Homo sapiens); assay: Displacement of [3H]PSB11 from human A3 adenosine receptor transiently expressed in CHOK1 cell membranes measured after 2 hrs by scintillation spectrometric method
# Outline: (§1)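 CHO-K1 cells transfected by PEI (3:1, 20 µg DNA/dish) with WT or Y265F7.36 hA3AR, then given 5 mM sodium butyrate for 24 h before membrane preparation.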
# [4] = test system: T3, Adenosine receptor A3 (Homo sapiens), P0DMS8 [Y265F]; assay: Displacement of [3H]PSB11 from human A3 adenosine receptor Y265F (7.36) mutant transiently expressed in CHOK1 cell membranes measured after 2 hrs by scintillation spectrometric method; outline: as §1
# T3 sequence (whole entry): T1 sequence (whole entry) with Y265F
# [5] = molecular target: T4, Adenosine receptor A3 (Homo sapiens, UniProt P0DMS8); assay: Irreversible displacement of [3H]PSB11 from human A3 adenosine receptor expressed in CHO cell membranes measured up to 240 mins by scintillation spectrometric method; settings: in the assay text read “Displacement” for “Irreversible displacement”
# T4 sequence (P0DMS8 whole entry): T1 sequence (whole entry)
# Outline: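 Bound radioligand sampled at time points up to 240 min, then filtered and counted. Competitor kon (k3) and koff (k4) obtained by Motulsky–Mahan fitting, using [3H]PSB-11 k1 and k2 from earlier work.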
# [6] = molecular target: T1, Adenosine receptor A3 (Homo sapiens); assay: Reversible displacement of [3H]PSB11 from human A3 adenosine receptor expressed in CHO cell membranes assessed as residual binding level at 10 times Ki measured after 2 hrs by scintillation spectrometric method relative to control
# Outline: (§2)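 Samples then either taken unwashed or put through four centrifugation wash cycles before exposure to [3H]PSB-11. Remaining specific binding was normalized to vehicle (100%). Three experiments in duplicate; unpaired t test.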
# [7] = molecular target: T1, Adenosine receptor A3 (Homo sapiens); assay: (§3) Reversible displacement of [3H]PSB11 from human A3 adenosine receptor expressed in CHO cell membranes assessed as residual binding level at 10 times Ki incubated for 2 hrs followed by 4 times membrane washout and subsequent [3H]PSB11 addition by scintillation spectrometric method relative to control; outline: as §2
# [8] = molecular target: T4, Adenosine receptor A3; assay: Competitive surmountable antagonist activity at human A3 adenosine receptor expressed in CHO cell membranes assessed as inhibition of 2-Cl-IB-MECA-induced [35S]-GTPgammaS binding preincubated for 60 mins followed by 2-Cl-IB-MECA and [35S]-GTPgammaS addition and measured after 30 mins; format: functional; settings: read-out: pA2 (converted)
# [9] = molecular target: T4, Adenosine receptor A3; assay: Competitive surmountable antagonist activity at human A3 adenosine receptor expressed in CHO cell membranes assessed as inhibition of 2-Cl-IB-MECA-induced [35S]-GTPgammaS binding measured after 30 mins; format: functional; settings: read-out: pA2 (converted)
# [10] = molecular target: T1, Adenosine receptor A3 (Homo sapiens); assay: Displacement of [3H]PSB11 from human A3 adenosine receptor expressed in CHO cell membranes at 10 uM measured after 2 hrs by scintillation spectrometric method relative to control
# [11] = molecular target: T1, Adenosine receptor A3 (Homo sapiens); assay: as §3, with “Irreversible” for “Reversible”, “ans” for “and”
# Outline: (§4)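 Membranes then either unwashed or washed four times by centrifugation before [3H]PSB-11 addition. Specific binding normalized to vehicle (100%); three experiments in duplicate; unpaired t test.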
# [12] = test system: T3, Adenosine receptor A3 (Homo sapiens), P0DMS8 [Y265F]; assay: (§5) Displacement of [3H]PSB11 from human A3 adenosine receptor Y265F (7.36) mutant transiently expressed in CHOK1 cell membranes assessed as residual binding level at 10 times IC50 measured after 2 hrs by scintillation spectrometric method
# Outline: (§6)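 Membranes then either unwashed or washed four times before [3H]PSB-11 exposure. Binding normalized to vehicle (100%); three experiments in duplicate.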
# [13] = test system: T3, Adenosine receptor A3 (Homo sapiens), P0DMS8 [Y265F]; assay: as §5, with “incubated for” for “measured after”, “hrs followed by 4 times membrane washout and subsequent [3H]PSB11 addition” for “hrs”; outline: as §6
# [14] = molecular target: T1, Adenosine receptor A3 (Homo sapiens); assay: Displacement of [3H]PSB11 from human A3 adenosine receptor expressed in CHO cell membranes by scintillation spectrometric method; settings: TDE = time-dependent effect
# Outline: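 CHO membranes stably expressing hA3AR (15 µg) in 50 mM Tris-HCl, 5 mM MgCl2, 0.01% CHAPS, 1 mM EDTA, pH 7.4, with ~10 nM [3H]PSB-11 and six competitor concentrations, 120 min at 25 °C. Nonspecific binding defined with 100 µM NECA. Filtration, then scintillation counting; one-site fit, Cheng-Prusoff Ki; three experiments in duplicate.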
# [15] = molecular target: T1, Adenosine receptor A3 (Homo sapiens); assay: Irreversible displacement of [3H]PSB11 from human A3 adenosine receptor expressed in CHO cell membranes assessed as residual binding level at 10 times Ki measured after 2 hrs by scintillation spectrometric method relative to control; outline: as §4
structure (smiles),measurement,setting,value
CCCn1c(=O)c2c(nc3cc(OC)ccn32)n(CCCOC(=O)c2ccc(S(=O)(=O)F)cc2)c1=O,inhibition,[1],Dose-dependent effect
CCCn1c(=O)c2c(nc3cc(OC)ccn32)n(CCCNC(=O)c2ccc(S(C)(=O)=O)cc2)c1=O,inhibition,[1],Dose-dependent effect
same,inhibition,[2],0%
same,pIC50(app),[3],5.9
same,pIC50(app),[4],6.1
same,Ki,[5],525 nM
same,Activity,[6],19.8%
same,Activity,[7],97.6%
same,Kb,[8],1260 nM
same,Kb,[9],631 nM
CCCn1c(=O)c2c(nc3cc(OC)ccn32)n(CCCCOC(=O)c2ccc(S(=O)(=O)F)cc2)c1=O,inhibition,[1],Dose-dependent effect
CCCn1c(=O)c2c(nc3cc(OC)ccn32)n(CCCCNC(=O)c2cccc(S(=O)(=O)F)c2)c1=O,inhibition,[1],Dose-dependent effect
CCCn1c(=O)c2c(nc3cc(OC)ccn32)n(CCNC(=O)c2ccc(S(=O)(=O)F)cc2)c1=O,inhibition,[1],Dose-dependent effect
same,inhibition,[10],27%
CCCn1c(=O)c2c(nc3cc(OC)ccn32)n(CCOC(=O)c2ccc(S(=O)(=O)F)cc2)c1=O,inhibition,[1],Dose-dependent effect
CCCn1c(=O)c2c(nc3cc(OC)ccn32)n(CCOC(=O)c2cccc(S(=O)(=O)F)c2)c1=O,inhibition,[1],Dose-dependent effect
CCCn1c(=O)c2c(nc3cc(OC)ccn32)n(CCNC(=O)c2cccc(S(=O)(=O)F)c2)c1=O,inhibition,[1],Dose-dependent effect
same,inhibition,[10],18%
CCCn1c(=O)c2c(nc3cc(OC)ccn32)n(CCCCOC(=O)c2cccc(S(=O)(=O)F)c2)c1=O,inhibition,[1],Dose-dependent effect
CCCn1c(=O)c2c(nc3cc(OC)ccn32)n(CCCNC(=O)c2cccc(S(=O)(=O)F)c2)c1=O,inhibition,[1],Dose-dependent effect
CCCn1c(=O)c2c(nc3cc(OC)ccn32)n(CCCOC(=O)c2cccc(S(=O)(=O)F)c2)c1=O,inhibition,[1],Dose-dependent effect
CCCn1c(=O)c2c(nc3cc(OC)ccn32)n(CCCCNC(=O)c2ccc(S(=O)(=O)F)cc2)c1=O,inhibition,[1],Dose-dependent effect
CCCn1c(=O)c2c(nc3cc(OC)ccn32)n(CCCNC(=O)c2ccc(S(=O)(=O)F)cc2)c1=O,inhibition,[1],Dose-dependent effect
same,Activity,[11],8.7%
same,Activity,[12],7.2%
same,Activity,[13],91%
same,inhibition,[14],Tde
same,Activity,[15],11.3%
